Source: paper PMC6331221 (Biomaterials, 2018)

Legend:
[1] = system: LCC-6-MDR orthotopic tumor; assay: Anti-tumor efficacy in orthotopic LCC-6-MDR breast cancer model; assay type: in vivo, mice; conditions: q4d x 4; 60 mg/kg PTX and/or 4.5 mg/kg C6CP, cisplatin 3 mg/kg
[2] = system: A2780 ovarian cancer cell line; assay: MTT cytotoxicity assay in A2780 cells; assay type: cell-based, human; conditions: 72 h
How it was run: (§1)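 Cells grown in RPMI1640 with 10% FBS and 1% penicillin-streptomycin, seeded at 3000 cells/well 24 h before treatment, then exposed to free or micelle-incorporated drug serially diluted in full medium for 72 h. MTT added for 4 h at 37°C, formazan dissolved in DMSO, absorbance read at 562 nm. Survival relative to untreated wells; six wells, mean ± standard deviation; IC50 from fitted curves.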

[3] = system: A2780/CisR (cisplatin resistant) ovarian cancer cell line; assay: MTT cytotoxicity and combination index in A2780/CisR cells; assay type: cell-based, human; conditions: 72 h
How it was run: as §1

[4] = system: A2780/CisR ovarian cancer xenograft; assay: Anti-tumor efficacy in A2780/CisR ovarian cancer xenograft model; assay type: in vivo, mice; conditions: q4d x 4, 20 mg/kg PTX and/or 20 mg/kg CP, cisplatin 3 mg/kg

SMILES: N.N.[Cl][Pt][Cl] [cisplatin]
- antitumor effect [1]: considerable antitumor effect
- IC50 [2]: 1.141 µg/mL
- IC50 [3]: 10.88 µg/mL
- effect on tumor growth [4]: small but significant effect by delaying the tumor growth
- median lifespan ([4]; untreated 10.5 days): 14.5 days
